Candida biofilm: kills Candida albicans biofilms | 85,000 compounds, 0.14% hits | inhibition, % at 6 µM | C. albicans biofilm + clotrimazole, Alamar Blue | AID 834;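 active = inhibition above 20%; inactive = inhibition below 20%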;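 note: preformed 24 hr biofilms exposed to compound for 48 hr; 0% = biofilm without compound and 100% = blank killed by clotrimazole plus chlorhexidine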
HCT116 PTEN-null: growth suppressors of cells with PTEN tumor suppressor deletion. HCT116 PTEN-null viability, CellTiter-Glo, 60 h; active compounds read low. viability, % at 10 µM. 140,000 compounds, 1.2% hits. AID 827;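 active = viability at or below a set limit, 4 SD under the median of all tested compounds, cut at about 3.7% in these data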;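 note: PTEN knockout HCT116 line with beta catenin targeted HCT116 as companion control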
Fibroblast inh: blocks proliferation of human lung fibroblasts | viability, % at 10 µM | LL 47 human lung fibroblast viability, ATP luminescence; active compounds read low | AID 719 | 85,000 compounds, 1.1% hits;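 active = viability at or below 50% in the single dose screen; inactive = viability above 50%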;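 note: compound exposure lasted 72 h before the ATP readout; 100% = median luminescence of untreated cell-only wells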
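Benchmarks: Cell-only wells, no compound | Test system: LL 47 human lung fibroblasts, passage 12 or lower | Input: 1,150 cells/well | Measured by: CellTiter-Glo luminescence measuring cellular ATP | Medium: IMEM, 15% FBS supplement | Schedule: Overnight attachment after seeding, then 72 h compound exposure at 37 °C | Doses: Compound addition at 0.1% DMSO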
H69AR inhibit: blocks growth of human H69AR lung tumor cells. H69AR lung tumor viability, ATP luminescence, 72 h; active compounds read low. viability, % at 10 µM. 85,000 compounds, 6% hits;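 active = viability at or below 40%; inactive = viability above 40%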;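 note: multidrug resistant small cell line overexpressing MRP-1 efflux transporter; 100% = mean luminescence of untreated control wells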
HUVEC inhibit: inhibitors of human endothelial cell proliferation | HUVEC proliferation, CellTiter-Glo luminescence, 72 h; active compounds read low | viability, % at 10 µM (by protocol) | 86,000 compounds, 1.1% hits | AID 648;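 active = viability at or below 30%; inactive = viability above 30%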;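 note: 100% = median luminescence of DMSO-only cell control wells on each plate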
HCT116 bCat-KO: beta-catenin-lacking colon tumor cell growth suppression; 140,000 compounds, 1.5% hits; AID 818; viability, % at 10 µM; HCT116 beta-catenin knockout viability, CellTiter-Glo, 60 h; active compounds read low;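 active = viability at or under a set limit, the compound median less 4 SD, cut at about 6% in these data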;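 note: 0% = Hyamine 1622 control at 20 µM and 100% = untreated cell control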
* hit, by the source's call. This is one part of a sample in which hits are shown more often than they occur.

Screening Cn1nnc2cc(C(=O)N3CCC(c4ccccc4)C3)ccc21 (stereo not given) returned Candida biofilm -2.7, HCT116 PTEN-null 99.9, Fibroblast inh 96.7, H69AR inhibit 94.6, HUVEC inhibit 89.0 and HCT116 bCat-KO 102.0.
O=S(Cc1ccccc1)CC(O)(c1ccccc1)c1ccccc1 (stereo not given) was read as HCT116 PTEN-null 83.2 and HCT116 bCat-KO 92.5.
`Cc1ccccc1-n1c(C)nnc1SCC(=O)N1CCc2ccccc2C1` gave HCT116 PTEN-null 99.0 and HCT116 bCat-KO 104.3.
For CCNC(=O)c1cc2c(=O)n3cccc(C)c3nc2n(CCc2ccccc2)c1=N the results were Candida biofilm 2.8, HCT116 PTEN-null 6.0, Fibroblast inh 88.4, H69AR inhibit 71.5, HUVEC inhibit 75.8 and HCT116 bCat-KO 4.8*.
`O=C(Nc1ccc(Cl)cc1)NC1CCCCC1Cc1ccco1` (stereo not given) gave Candida biofilm 7.0, HCT116 PTEN-null 53.4, Fibroblast inh 96.0, H69AR inhibit 6.6*, HUVEC inhibit 61.2 and HCT116 bCat-KO 60.7.
`CCCCN(CCCC)S(=O)(=O)c1ccc(NC(=O)Cc2cccs2)cc1` gave Candida biofilm -0.2, HCT116 PTEN-null 89.8, Fibroblast inh 90.5, H69AR inhibit 63.9, HUVEC inhibit 77.2 and HCT116 bCat-KO 86.4.
For Cc1cccc(OCCn2c(NC(=O)c3ccco3)nc3ccccc32)c1 the results were Candida biofilm 2.0, HCT116 PTEN-null 10.8, Fibroblast inh 54.6, H69AR inhibit 44.8, HUVEC inhibit 52.5 and HCT116 bCat-KO 19.2.
`CC(Cc1ccc(O)c(O)c1)C(C)Cc1ccc(O)c(O)c1` (stereo not given) gave Candida biofilm 12.2, Fibroblast inh 92.6, H69AR inhibit 32.7* and HUVEC inhibit 70.4.
`CCc1nc2sc3c(c2c(=O)o1)CCCC3` gave Candida biofilm 3.6, HCT116 PTEN-null 87.7, Fibroblast inh 92.7, H69AR inhibit 102.7, HUVEC inhibit 92.3 and HCT116 bCat-KO 91.5.
CCOC(=O)c1nc(S(C)(=O)=O)ncc1N1CCOCC1 was read as Candida biofilm 3.4, HCT116 PTEN-null 88.2, Fibroblast inh 97.0, H69AR inhibit 91.0, HUVEC inhibit 92.7 and HCT116 bCat-KO 86.0.
COc1ccc(-c2oc(NC(=O)CCl)c(C#N)c2-c2ccc(OC)cc2)cc1 was read as Candida biofilm 3.3, HCT116 PTEN-null 5.9, Fibroblast inh 26.1*, H69AR inhibit 1.8*, HUVEC inhibit 4.3* and HCT116 bCat-KO 5.8*.
Screening CCOCCCNC(=O)c1cc2c(=O)n3cccc(C)c3nc2n1C returned Candida biofilm 6.4, Fibroblast inh 55.3, H69AR inhibit 33.6* and HUVEC inhibit 51.3.
`CC(C)c1ccc(-c2nc(N3CCCC3)nc3n[nH]c(N)c23)cc1` gave Candida biofilm 5.1, HCT116 PTEN-null 82.0, Fibroblast inh 75.2, H69AR inhibit 11.2*, HUVEC inhibit 57.1 and HCT116 bCat-KO 91.9.
`CCN(CCNC(=O)C1CCN(S(C)(=O)=O)CC1)c1ccccc1` gave Candida biofilm 9.8, HCT116 PTEN-null 87.6, Fibroblast inh 98.5, H69AR inhibit 96.0, HUVEC inhibit 95.9 and HCT116 bCat-KO 78.7.
Screening CCOC(=O)c1sc(=NC(=O)c2cccc(OC)c2)n(C)c1C returned Candida biofilm 0.0, HCT116 PTEN-null 96.8, Fibroblast inh 96.9, H69AR inhibit 92.2, HUVEC inhibit 76.9 and HCT116 bCat-KO 90.8.
`CCOC(=O)C1=C(C)N=c2s/c(=C3\C(=O)Nc4ccccc43)c(=O)n2C1c1ccc2c(c1)OCO2` (stereo not given) gave Candida biofilm 5.7, HCT116 PTEN-null 90.6, Fibroblast inh 91.3, H69AR inhibit 27.1*, HUVEC inhibit 72.5 and HCT116 bCat-KO 86.7.
`CCCCN(CC)CCCNC(=S)Nc1ccc2nc3n(c(=O)c2c1)CCCCC3` gave HCT116 PTEN-null 97.1 and HCT116 bCat-KO 89.7.
COC(=O)[C@H](CCSC)NC(=O)NCc1ccccc1F was read as Candida biofilm 6.8, HCT116 PTEN-null 97.9, Fibroblast inh 92.5, H69AR inhibit 96.9, HUVEC inhibit 99.2 and HCT116 bCat-KO 93.2.
Screening O=S(=O)(c1ccc(Cl)cc1)N1CCC(n2cnc3cc(C(F)(F)F)ccc32)CC1 returned Candida biofilm -2.1, Fibroblast inh 102.7, H69AR inhibit 34.8* and HUVEC inhibit 94.3.
Cc1cccnc1Nc1nc(-c2ccccn2)cs1 was read as Candida biofilm 4.0, HCT116 PTEN-null 0.8*, Fibroblast inh 3.2*, H69AR inhibit 0.4*, HUVEC inhibit 16.1* and HCT116 bCat-KO 0.7*.
`Cc1nc(SCC(=O)c2cc3ccccc3oc2=O)c(C#N)c(-c2ccccc2)c1C(=O)Nc1ccccc1` gave HCT116 PTEN-null 1.7* and HCT116 bCat-KO 1.4*.
Screening C=CCS(=O)(=O)c1nc2ccccc2s1 returned Candida biofilm 7.8, HCT116 PTEN-null 23.6, Fibroblast inh 76.6, H69AR inhibit 1.1*, HUVEC inhibit 81.2 and HCT116 bCat-KO 11.1.
CC(C)c1nc(SCc2c(F)cccc2Cl)c2c(=O)n(C)c(=O)n(C)c2n1 was read as Candida biofilm 6.4, HCT116 PTEN-null 3.7*, Fibroblast inh 82.5, H69AR inhibit 38.3*, HUVEC inhibit 56.3 and HCT116 bCat-KO 3.5*.
COc1ccc(/C=C/C(=O)c2c(O)cc(C)oc2=O)c(OC)c1 was read as HCT116 PTEN-null 70.2 and HCT116 bCat-KO 67.5.
Screening O=C(CNc1cccc2ccccc12)N/N=C/C(Br)=C/c1ccccc1 returned Candida biofilm -1.3, HCT116 PTEN-null 1.2*, Fibroblast inh 81.0, H69AR inhibit 25.0*, HUVEC inhibit 47.1 and HCT116 bCat-KO 2.7*.
`Cc1ccc(S(=O)(=O)Nc2nc3ccccc3nc2NCc2ccco2)cc1` gave Candida biofilm -5.6, HCT116 PTEN-null 56.8, Fibroblast inh 82.5, H69AR inhibit 36.0*, HUVEC inhibit 80.5 and HCT116 bCat-KO 52.2.
Screening CC(NC(=S)Nc1ccc(S(=O)(=O)N2CCOCC2)cc1)C1CC2CCC1C2 (stereo not given) returned HCT116 PTEN-null 54.6 and HCT116 bCat-KO 69.2.
`Fc1ccc(Oc2ncccn2)c(F)c1` gave HCT116 PTEN-null 91.3 and HCT116 bCat-KO 97.7.
`Cc1cc(C)c2nc(NNC(=O)c3ccc(S(=O)(=O)N4CCc5ccccc5C4)cc3)sc2c1` gave HCT116 PTEN-null 6.5 and HCT116 bCat-KO 4.0*.
Screening Cc1cc(C)c(C(=O)C2OC(=O)C(C)(C)C(=O)C2(C)C)c(C)c1 (stereo not given) returned Candida biofilm 1.4, HCT116 PTEN-null 87.9, Fibroblast inh 103.5, H69AR inhibit 102.2, HUVEC inhibit 113.8 and HCT116 bCat-KO 85.5.
CCOc1ccc2nc(NC(=O)CSc3nnnn3C3CCCCC3)sc2c1 was read as Candida biofilm 2.1, HCT116 PTEN-null 81.2, Fibroblast inh 91.3, H69AR inhibit 1.7*, HUVEC inhibit 79.5 and HCT116 bCat-KO 88.5.
`O=S1(=O)N=C(Nc2ccc(O)c(CN3CCCCC3)c2)c2ccccc21` gave Candida biofilm 5.6, HCT116 PTEN-null 99.5, H69AR inhibit 32.9*, HUVEC inhibit 99.8 and HCT116 bCat-KO 95.8.
OC(CNC1CCCCC1)CN1CCN(CC(O)CNC2CCCCC2)CC1 (stereo not given) was read as Candida biofilm 2.0, Fibroblast inh 100.0, H69AR inhibit 108.8 and HUVEC inhibit 94.4.
CCOC(=O)c1[nH]c(C)c(C(=O)Nc2ccccc2C)c1C was read as Candida biofilm 2.6, HCT116 PTEN-null 20.4, Fibroblast inh 64.9, H69AR inhibit 26.0*, HUVEC inhibit 60.5 and HCT116 bCat-KO 19.7.
